# Data published in ChEMBL document CHEMBL2021788, “Cytotoxic cardiac glycosides and other compounds from Asclepias syriaca” (J Nat Prod, 2012).
# Columns and labels:
# MCF7 = experiment: Cytotoxicity against human MCF7 cells after 72 hrs by CellTiter-Glo assay; format: functional, cell-based; conditions: MCF7, 72 h
# Summary of the method: (§1)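 Breast lines (normal Hs578Bst; cancer Hs578T, T47D, Sk-Br-3, MCF-7) seeded at 3000 cells/well in 384-well plates, attached overnight. Compound dispensed acoustically at 14 concentrations spanning 0.002−40 μM, 72 h incubation. Viability by CellTiter-Glo luminescence read after 2 min shaking and 15 min stabilization. Triplicate dose−response curves, data normalized to median, IC50 from curve fit.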
# T47D = experiment: Cytotoxicity against human T47D cells after 72 hrs by CellTiter-Glo assay; format: functional, cell-based; summary of the method: as §1
# SK-BR-3 = experiment: Cytotoxicity against human SK-BR-3 cells after 72 hrs by CellTiter-Glo assay; format: functional, cell-based; conditions: SK-BR-3, 72 h; summary of the method: as §1
# Hs-578T [1] = experiment: Cytotoxicity against human Hs578T cells after 72 hrs by CellTiter-Glo assay; format: functional, cell-based; summary of the method: as §1
# [2] = Cytotoxicity against human Hs578Bst cells after 72 hrs by CellTiter-Glo assay; format: cell-based; summary of the method: as §1
# Hs-578T [3] = experiment: Cytotoxicity against human Hs578T cells at 40 uM after 72 hrs by CellTiter-Glo assay relative to untreated control; format: functional, cell-based
# Summary of the method: (§2)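 Hs578T or Hs578Bst cells plated at 3000/well in 384-well format, grown overnight, then exposed to 40 μM (top of a 14-point 0.002−40 μM series) for 72 h. CellTiter-Glo luminescence after 2 min shaking plus 15 min stabilization; viability given as percent of control, n = 3, ± SD.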
# [4] = Cytotoxicity against human Hs578Bst cells at 40 uM after 72 hrs by CellTiter-Glo assay relative to untreated control; format: cell-based; summary of the method: as §2
SMILES,IC50 (MCF7),IC50 (T47D),IC50 (SK-BR-3),IC50 (Hs-578T [1]),IC50 [2],% toxicity (Hs-578T [3]),% toxicity [4]
C[C@H]1O[C@@H](O[C@H]2CC[C@@]3(C)[C@@H](CC[C@@H]4[C@@H]3CC[C@]3(C)[C@](O)(C5=CC(=O)OC5)CC[C@]43O)C2)[C@H](O)[C@H](O)[C@@H]1O[C@@H]1O[C@H](CO)[C@@H](O)[C@H](O)[C@H]1O,> 40000 nM,> 40000 nM,> 40000 nM,> 40000 nM,14200 nM,56%,38.2%
C[C@H]1O[C@@H](O[C@H]2CC[C@@]3(C)[C@@H](CC[C@@H]4[C@@H]3CC[C@]3(C)[C@@H](C5=CC(=O)OC5)CC[C@]43O)C2)[C@H](O)[C@H](O)[C@@H]1O[C@@H]1O[C@H](CO)[C@@H](O)[C@H](O)[C@H]1O,5300 nM,1760 nM,2520 nM,593 nM,43 nM,91.5%,51.7%
O=c1c(O[C@@H]2OC[C@@H](O)[C@H](O)[C@H]2O[C@@H]2O[C@H](CO)[C@H](O)[C@H](O)[C@H]2O)c(-c2ccc(O)cc2)oc2cc(O)cc(O)c12,> 40000 nM,> 40000 nM,> 40000 nM,> 40000 nM,> 40000 nM,32.7%,13.9%
C[C@]12CC[C@H](O[C@@H]3O[C@H](CO)[C@@H](O)[C@H](O)[C@H]3O)C[C@@H]1CC[C@@H]1[C@@H]2CC[C@]2(C)[C@@H](C3=CC(=O)OC3)CC[C@]12O [DESGLUCOUZARIN],17000 nM,11700 nM,18100 nM,6280 nM,1050 nM,85.5%,51.6%
C[C@]12CC[C@H](O)C[C@H]1CC[C@@H]1[C@@H]2CC[C@]2(C)[C@@H](C3=CC(=O)OC3)CC[C@]12O [DIGITOXIGENIN],9100 nM,2530 nM,4420 nM,1020 nM,150 nM,92.3%,49.8%
C[C@H]1O[C@@H](O[C@H]2[C@@H](O)C[C@H](O[C@H]3[C@@H](O)C[C@H](O[C@H]4CC[C@@]5(C)[C@H](CC[C@@H]6[C@@H]5C[C@@H](O)[C@]5(C)[C@@H](C7=CC(=O)OC7)CC[C@]65O)C4)O[C@@H]3C)O[C@@H]2C)C[C@H](O)[C@@H]1O [DIGOXIN],4700 nM,660 nM,1080 nM,251 nM,40 nM,93.5%,47.7%
COc1cccc2c1C(=O)c1c(O)c3c(c(O)c1C2=O)C[C@@](O)(C(=O)CO)C[C@@H]3O[C@H]1C[C@H](N)[C@H](O)[C@H](C)O1 [DOXORUBICIN],1540 nM,1900 nM,210 nM,546 nM,180 nM,98.3%,64.3%
C[C@@H]1O[C@@H](O[C@H]2C[C@@H](O)[C@]3(CO)[C@H]4[C@H](O)C[C@]5(C)[C@@H](C6=CC(=O)OC6)CC[C@]5(O)[C@@H]4CC[C@]3(O)C2)[C@H](O)[C@H](O)[C@H]1O [OUABAIN],10600 nM,385 nM,403 nM,110 nM,6 nM,93%,55.8%
C[C@]12CC[C@H](O[C@@H]3O[C@H](CO[C@@H]4O[C@H](CO)[C@@H](O)[C@H](O)[C@H]4O)[C@@H](O)[C@H](O)[C@H]3O)C[C@@H]1CC[C@@H]1[C@@H]2CC[C@]2(C)[C@@H](C3=CC(=O)OC3)CC[C@]12O [UZARIN],11600 nM,9500 nM,19400 nM,4580 nM,760 nM,84%,54.7%
